In ChEMBL document CHEMBL4014345, “Development of Selective Clk1 and -4 Inhibitors for Cellular Depletion of Cancer-Relevant Proteins” (J Med Chem, 2017):

Experiments:
[1] = target: T1, Dual specificity protein kinase CLK1 (Homo sapiens, UniProt P49759); experiment: Inhibition of recombinant human GST-tagged Clk1 expressed in Escherichia coli at 100 nM using RS repeat substrate peptide after 15 mins in presence of [gamma-32]-ATP
Target sequence in this assay (P49759 whole entry, looked up): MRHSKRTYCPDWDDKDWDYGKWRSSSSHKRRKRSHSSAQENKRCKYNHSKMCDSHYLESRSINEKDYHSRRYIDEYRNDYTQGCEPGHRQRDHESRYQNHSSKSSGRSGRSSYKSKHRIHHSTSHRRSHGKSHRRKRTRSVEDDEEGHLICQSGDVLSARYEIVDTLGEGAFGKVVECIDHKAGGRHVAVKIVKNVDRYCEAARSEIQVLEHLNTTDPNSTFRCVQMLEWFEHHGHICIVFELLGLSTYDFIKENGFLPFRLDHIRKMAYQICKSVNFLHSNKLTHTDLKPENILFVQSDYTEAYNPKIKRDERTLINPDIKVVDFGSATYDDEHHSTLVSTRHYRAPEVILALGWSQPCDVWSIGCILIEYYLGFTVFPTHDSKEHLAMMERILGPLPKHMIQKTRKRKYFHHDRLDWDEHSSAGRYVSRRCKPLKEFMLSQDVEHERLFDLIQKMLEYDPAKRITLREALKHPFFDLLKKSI

T-24 = experiment: Cytotoxicity against human T24 cells assessed as growth inhibition after 5 days by MTT assay; format: functional; conditions: T-24, 120 h
In short: (§1)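 They were seeded at 5000 cells per well onto compound or DMSO (0.2% final). Plates were kept 5 days at 37 °C in 5% CO2 with no medium change, then read by MTT.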

[2] = target: T2, Dual specificity protein kinase CLK1/CLK4 (Homo sapiens, UniProt Q9HAZ1+P49759); experiment: Inhibition of CLK1/4 in human MDA-MB-231 cells assessed as down regulation of EGFR expression at 10 uM after 3 days by Western blot analysis relative to control; format: cell-based
In short: (§2)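 T24 or MDA-MB-231 cells were grown in DMEM to 70% confluency. The medium was replaced with compound diluted in DMEM, and cells were kept 3 days. Total protein was immunoblotted with monoclonal antibodies in 3% BSA/PBS against EGFR, p70S6K α, PARP-1, ERK2, HDAC1, CD44, PCNA and GRP94.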

[3] = target: T2, Dual specificity protein kinase CLK1/CLK4; experiment: Inhibition of CLK1/4 in human T24 cells assessed as down regulation of HDAC1 expression at 5 uM after 3 days by Western blot analysis relative to control; format: cell-based; in short: as §2
[4] = target: T2, Dual specificity protein kinase CLK1/CLK4; experiment: Inhibition of CLK1/4 in human MDA-MB-231 cells assessed as down regulation of S6 kinase expression at 10 uM after 3 days by Western blot analysis relative to control; format: cell-based; in short: as §2
[5] = target: T2, Dual specificity protein kinase CLK1/CLK4; experiment: Inhibition of CLK1/4 in human MDA-MB-231 cells assessed as down regulation of S6 kinase expression at 2.5 uM after 3 days by Western blot analysis relative to control; format: cell-based; in short: as §2
[6] = target: T2, Dual specificity protein kinase CLK1/CLK4; experiment: Inhibition of CLK1/4 in human MDA-MB-231 cells assessed as down regulation of S6 kinase expression at 20 uM after 3 days by Western blot analysis relative to control; format: cell-based; in short: as §2
[7] = target: T2, Dual specificity protein kinase CLK1/CLK4; experiment: Inhibition of CLK1/4 in human MDA-MB-231 cells assessed as down regulation of EGFR expression at 5 uM after 3 days by Western blot analysis relative to control; format: cell-based; in short: as §2
[8] = target: T2, Dual specificity protein kinase CLK1/CLK4; experiment: Inhibition of CLK1/4 in human MDA-MB-231 cells assessed as down regulation of EGFR expression at 20 uM after 3 days by Western blot analysis relative to control; format: cell-based; in short: as §2
[9] = target: T2, Dual specificity protein kinase CLK1/CLK4; experiment: Inhibition of CLK1/4 in human MDA-MB-231 cells assessed as down regulation of S6 kinase expression after 3 days by Western blot analysis; format: cell-based; in short: as §2
MDA-MB-231 = experiment: Cytotoxicity against human MDA-MB-231 cells assessed as growth inhibition after 5 days by MTT assay; format: functional; conditions: MDA-MB-231, 120 h; in short: as §1
[10] = target: T2, Dual specificity protein kinase CLK1/CLK4; experiment: Inhibition of CLK1/4 in human T24 cells assessed as down regulation of EGFR expression after 3 days by Western blot analysis; format: cell-based; in short: as §2
[11] = target: T2, Dual specificity protein kinase CLK1/CLK4; experiment: Inhibition of CLK1/4 in human T24 cells assessed as down regulation of HDAC1 expression at 10 uM after 3 days by Western blot analysis relative to control; format: cell-based; in short: as §2
[12] = target: T2, Dual specificity protein kinase CLK1/CLK4; experiment: Inhibition of CLK1/4 in human T24 cells assessed as down regulation of EGFR expression at 5 uM after 3 days by Western blot analysis relative to control; format: cell-based; in short: as §2
[13] = target: T2, Dual specificity protein kinase CLK1/CLK4; experiment: Inhibition of CLK1/4 in human T24 cells assessed as down regulation of EGFR expression at 10 uM after 3 days by Western blot analysis relative to control; format: cell-based; in short: as §2
[14] = target: T2, Dual specificity protein kinase CLK1/CLK4; experiment: Inhibition of CLK1/4 in human T24 cells assessed as down regulation of HDAC1 expression after 3 days by Western blot analysis; format: cell-based; in short: as §2
[15] = target: T2, Dual specificity protein kinase CLK1/CLK4; experiment: Inhibition of CLK1/4 in human MDA-MB-231 cells assessed as down regulation of S6 kinase expression at 5 uM after 3 days by Western blot analysis relative to control; format: cell-based; in short: as §2
[16] = target: T2, Dual specificity protein kinase CLK1/CLK4; experiment: Inhibition of CLK1/4 in human MDA-MB-231 cells assessed as down regulation of EGFR expression after 3 days by Western blot analysis; format: cell-based; in short: as §2
[17] = target: T2, Dual specificity protein kinase CLK1/CLK4; experiment: Inhibition of CLK1/4 in human MDA-MB-231 cells assessed as down regulation of EGFR expression at 2.5 uM after 3 days by Western blot analysis relative to control; format: cell-based; in short: as §2
[18] = target: T2, Dual specificity protein kinase CLK1/CLK4; experiment: Inhibition of CLK1/4 in human T24 cells assessed as down regulation of HDAC1 expression at 15 uM after 3 days by Western blot analysis relative to control; format: cell-based; in short: as §2
[19] = target: T2, Dual specificity protein kinase CLK1/CLK4; experiment: Inhibition of CLK1/4 in human T24 cells assessed as down regulation of EGFR expression at 15 uM after 3 days by Western blot analysis relative to control; format: cell-based; in short: as §2
[20] = target: T1, Dual specificity protein kinase CLK1; experiment: Inhibition of recombinant human GST-tagged Clk1 expressed in Escherichia coli using RS repeat substrate peptide after 15 mins in presence of [gamma-32]-ATP
Target sequence in this assay (P49759 whole entry): as the sequence (P49759 whole entry, looked up) above

Compound: COc1ccc2sc(C(=O)N[C@H](C(=O)O)C(C)C)cc2c1
- inhibition [1]: 0%

Compound: COc1ccc2sc(C(=O)NCCn3ccnc3)cc2c1
- inhibition [1]: 0%

Compound: COc1ccc2sc(C(=O)NCc3cccc(F)c3)cc2c1
- GI50 (T-24): > 40 µM
- inhibition [2]: 30.9%
- inhibition [3]: 13.7%
- inhibition [4]: 8%
- inhibition [1]: 33.9%
- inhibition [5]: 0%
- inhibition [6]: 10.9%
- inhibition [7]: 36.7%
- inhibition [8]: 25.1%
- IC50 [9]: > 20 µM
- GI50 (MDA-MB-231): > 40 µM
- IC50 [10]: > 15 µM
- inhibition [11]: 16.1%
- inhibition [12]: 26%
- inhibition [13]: 32.9%
- IC50 [14]: > 15 µM
- inhibition [15]: 7.8%
- IC50 [16]: > 20 µM
- inhibition [17]: 13.1%
- inhibition [18]: 0%
- inhibition [19]: 36.6%

Compound: COc1ccc2sc(C(=O)N[C@H](C)C(C)(C)C)cc2c1
- inhibition [1]: 6%

Compound: COc1ccc2sc(C(=O)NCC(=O)O)cc2c1
- inhibition [1]: 0.5%

Compound: COC(=O)[C@@H](NC(=O)c1cc2cc(OC)ccc2s1)C(C)C
- inhibition [1]: 18.8%

Compound: COc1ccc2sc(C(=O)NCCN)cc2c1
- inhibition [1]: 7.7%

Compound: COc1ccc2sc(C(=O)N(C)Cc3cccc(C)c3)cc2c1
- inhibition [1]: 25.9%

Compound: COc1ccc2sc(C(=O)NCCO)cc2c1
- inhibition [1]: 0%

Compound: COc1ccc2sc(C(=O)NCC(F)(F)F)cc2c1
- inhibition [1]: 39.8%

Compound: COc1ccc2sc(C(=O)N3CCCCC3)cc2c1
- inhibition [1]: 0%

Compound: COc1ccc2sc(C(=O)N3CCOCC3)cc2c1
- inhibition [1]: 0%

Compound: COc1ccc2sc(C(=O)NCc3ccccn3)cc2c1
- inhibition [1]: 0%

Compound: COc1ccc2sc(C(=O)NCCc3ccccc3)cc2c1
- inhibition [1]: 50.7%
- IC50 [20]: 0.107 µM

Compound: COc1ccc2sc(C(=O)NCc3ccco3)cc2c1
- inhibition [1]: 33.4%

Compound: COc1ccc2sc(C(=O)NC3CC3)cc2c1
- inhibition [1]: 25%

Compound: COc1ccc2sc(C(=O)N3CCN(C)CC3)cc2c1
- inhibition [1]: 0%

Compound: CCOC(=O)[C@H](C)NC(=O)c1cc2cc(OC)ccc2s1
- inhibition [1]: 0%
